Assay outcomes deposited in PubChem by Columbia University Molecular Screening Center.
INS promoter act – TRM-6 insulin promoter activation. TRM-6 cells, insulin promoter eGFP reporter, imaging; plate-scaled: unstimulated 0, stimulated control 100. activation, % at 2 µM. 130,000 compounds, 0.81% hits;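 active means activation at 2 µM above a set limit, confirmed on inspection of the cell images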;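 further: share of cells whose green reporter signal exceeds an intensity cutoff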
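Material: Human fetal islet-derived TRM-6 cells with tamoxifen-inducible insulin promoter–eGFP reporter | Medium: Low-glucose (5.5 mM) medium with tamoxifen | Probe or stimulus: Tamoxifen inducer, 0.75 µM, in seeding medium | Schedule: Tamoxifen pre-incubation 15 h overnight, then compound exposure 48 h at 37 °C | Detection: High-content imaging of fixed cells with Hoechst nuclear stain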
The depositor's hits bear a star. Many of the other results were omitted from the sample, so hits are more common in it than they were.

SMILES	INS promoter act
Cn1ncc(Cl)c1C(=O)Nc1sc2c(c1C(N)=O)CCC2	-14
CCOC(=O)C1=C(C)NC(SCc2cc(=O)[nH][nH]2)=C(C#N)C1c1cccs1 (stereo not drawn)	244
COc1ccc(CC(=O)Nc2c3c(nn2-c2ccccc2C)CS(=O)C3)cc1 (stereo not drawn)	456*
CCOC(=O)C(C)Sc1ncnc2nc[nH]c12 (stereo not drawn)	513*
Cc1ccccc1N1CN(Cc2ccco2)CNC1=S	-3
CC(=O)Nc1ccc(NC(=O)CSc2nc(C)nc3sc(C)c(C)c23)cc1	-7
Cc1cc(=O)oc2cc(Oc3ccc([N+](=O)[O-])cc3[N+](=O)[O-])ccc12	3
COCCNC(=O)CCCC(=O)NCCOC	3
CCOc1ccccc1CNC(=O)c1c([N+](=O)[O-])c(C)nn1C	-8
Cc1cc(/C=C2/SC(=S)N(c3ccc([N+](=O)[O-])cc3)C2=O)c(C)n1-c1cccnc1	119
CN(C)c1ccnc(SCc2ccccc2Cl)c1C#N	-73
Cc1cccc(NC(=O)N2CCC(NC(=O)c3ccccc3C)CC2)c1	6
O=C(Cc1ccccc1)NCC1CCCO1 (stereo not drawn)	3
CC1Cc2nc(SCC(=O)OCc3ccccc3)n(C)c(=O)c2S1 (stereo not drawn)	-71
CCOC(=O)c1ccc(-c2c(C(=O)OCC)oc3cc(O)c(CC)cc3c2=O)o1	-8
Cc1nc(CC(C)C)cc(C(=O)N2CCCC(CNS(=O)(=O)c3cccs3)C2)n1 (stereo not drawn)	421*
C=CCN(c1ccc(C(=O)NCCc2ccccc2)cc1)S(C)(=O)=O	0
N#CCC(=O)NCCCOC(=O)Nc1ccc(Cl)c(Cl)c1	9
COCCN1C(=O)C(=O)/C(=C(/O)c2ccc(S(=O)(=O)N3CCOCC3)cc2)C1c1ccc(C(C)C)cc1 (stereo not drawn)	-4
CCn1cc(CN(C)C(=O)CSc2nc(-c3ccco3)cc(C(F)(F)F)n2)c(C)n1	188
O=C(CSc1nc2ccccc2[nH]1)NCCc1ccc(Cl)cc1	4
CC(NS(=O)(=O)c1ccccc1)C(c1cccs1)N1CCOCC1 (stereo not drawn)	-2
Cc1ccc(CSC2=NCCN2S(=O)(=O)c2ccccc2)cc1	464*
COc1ccc(NC(=O)C2=C(C)Nc3ncnn3C2c2ccccc2C(F)(F)F)c(OC)c1 (stereo not drawn)	403*
CCN(CC)c1ccc(NC(=O)/C=C\c2ccccc2Cl)cc1	0
SMILES	INS promoter act
CCOc1cc(C(=O)N/N=C/C2CC=CCC2)cc(OCC)c1OCC (stereo not drawn)	-7
COc1ccccc1OCCn1cc(/C=N/n2cnnc2)c2ccccc21	-7
NCCCCCc1nnc(SCC(=O)c2ccc(Cl)cc2)o1	8
S=c1[nH]nc(-c2ccccn2)n1/N=C/c1cccc2ccccc12	-7
COC(=O)c1ccccc1NC(=O)c1ccccc1N(C)S(C)(=O)=O	5
CC(=O)N1C(Nc2ccc(Cl)cc2)CCN1c1ccccc1 (stereo not drawn)	-7
O=C(Nc1ccnc(-c2ccncc2)n1)c1ccc(F)cc1	340*
Clc1ccccc1Nc1nc(-c2cccnc2)cs1	358*
CCOc1ccc(NC(=S)N2CCCN(Cc3cc(C)ccc3C)C2)cc1	7
CCNC(=O)c1c(C)nc2ccccn12	0
O=c1c2ccccc2nnn1CSc1nc2ccccc2c(=O)n1CCCO	9
O=C1CC(N2CCN(S(=O)(=O)c3ccc(Cl)cc3)CC2)C(=O)N1CCc1ccccc1 (stereo not drawn)	10
CC(C)C(=O)Nc1cccc(S(=O)(=O)c2cccc(NC(=O)C(C)C)c2)c1	488*
C=CCn1c(CCNC(=O)c2cccs2)nnc1SCC(=O)Nc1cccc(C(C)=O)c1	219
COCCn1c(SCc2ccccc2F)nc2ccccc2c1=O	-9
CCn1cc(CNC(=O)CCSc2nc(-c3ccco3)cc(C(F)(F)F)n2)cn1	8
CCOc1ccc(-c2cc3nc(C4CCN(C(=O)OC(C)(C)C)CC4)c(C(=O)O)cn3n2)cc1	6
CCOC(=O)N1CCC(Nc2c(-c3ccccc3)c(=O)c2=O)CC1	86*
O=C(CSc1ccc(-c2ccccn2)nn1)NCc1ccccc1	-8
COc1ccc(NC(=O)N[C@@H](CCSC)C(=O)O)cc1Cl	-8
CSc1ccc(/C=N/NC(=O)c2ccc(O)cc2)cc1	-6
CCn1c(-c2ccccc2Cl)nn(CC(=O)Nc2cc(Cl)ccc2Cl)c1=S	103
Cc1ncc([N+](=O)[O-])n1CCOC(=O)NC(NCc1ccccc1)C(Cl)(Cl)Cl (stereo not drawn)	133*
CCOC(=O)c1c(NC(=O)Cc2cccs2)sc(C(=O)NC2CCCC2)c1C	3
Cc1[nH]c2ccccc2c1C(=O)Cn1c(=O)oc2ccccc21	6
N#Cc1ccccc1NC(=O)C1CC(=O)N(c2ccc3c4c(cccc24)CC3)C1 (stereo not drawn)	7
CC(C)(C)OC(=O)N1CCC(C(=O)N[C@@H](Cc2ccccc2)C(=O)O)CC1	-3
Cc1ccc(OCC(=O)Nc2ccc(N3CCCC3)cc2)cc1C	163*
CCOCCCNC(=O)CNC(=S)N(Cc1ccc(C)cc1)Cc1ccco1	0
CCc1ccc(-c2nc(CN3CCCC(C(=O)NCCc4ccc(OC)c(OC)c4)C3)c(C)o2)cc1 (stereo not drawn)	121*
